# ChEMBL document CHEMBL1157553, “Synthesis of novel aminoglycosides via allylic azide rearrangement for investigating the significance of 2'-amino group” (2010)
# How the values were obtained:
# Escherichia coli = assay: Antibacterial activity against aminoglycoside-susceptible Escherichia coli ATCC 25922 after 12 to 18 hrs; type: functional
# Summary of the method: (§1)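 Broth microdilution MIC. Bacteria grown in Trypticase Soy broth at 35 °C for 1–2 h, then diluted with broth to an absorbance of 0.08–0.1 at 625 nm. This suspension was further diluted into broth and dispensed into 96-well plates containing 2-fold serial dilutions of compound. Plates were incubated 12–18 h at 35 °C. MIC is the lowest concentration inhibiting growth, repeated at least three times.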
# Staphylococcus aureus [1] = assay: Antibacterial activity against aminoglycoside-susceptible Staphylococcus aureus ATCC 25923 after 12 to 18 hrs; type: functional; summary of the method: as §1
# Klebsiella pneumoniae [2] = assay: Antibacterial activity against aminoglycoside-susceptible Klebsiella pneumoniae ATCC 13883 after 12 to 18 hrs; type: functional; summary of the method: as §1
# Pseudomonas aeruginosa = assay: Antibacterial activity against aminoglycoside-resistant Pseudomonas aeruginosa ATCC 27853 after 12 to 18 hrs; type: functional
# Summary of the method: (§2)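 Broth microdilution MIC. Bacteria grown in Trypticase Soy broth at 35 °C for 1–2 h, then adjusted to absorbance 0.08–0.1 at 625 nm. This suspension was diluted into 10 mL broth and dispensed into wells, and 2-fold serial dilutions of compound were added. Plates were incubated at 35 °C for 12–18 h. MIC was the lowest concentration inhibiting growth, with at least three repeats.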
# Staphylococcus aureus [3] = assay: Antibacterial activity against aminoglycoside-resistant Staphylococcus aureus ATCC 33591 after 12 to 18 hrs; type: functional; summary of the method: as §2
# Klebsiella pneumoniae [4] = assay: Antibacterial activity against aminoglycoside-resistant Klebsiella pneumoniae ATCC 700603 after 12 to 18 hrs
Structure (SMILES),MIC (Escherichia coli) [µg/mL],MIC (Staphylococcus aureus [1]) [µg/mL],MIC (Klebsiella pneumoniae [2]) [µg/mL],MIC (Pseudomonas aeruginosa) [µg/mL],MIC (Staphylococcus aureus [3]) [µg/mL],MIC (Klebsiella pneumoniae [4]) [µg/mL]
CCCCCCNC(=O)O[C@@H]1[C@@H](OC(=O)NCCCCCC)[C@H](N)C[C@H](N)[C@H]1O[C@@H]1CC[C@H](N)[C@@H](CN)O1,125,32,4,16,16,≥ 250
NC[C@@H]1CC[C@@H](N)[C@@H](O[C@H]2[C@H](O)[C@@H](O[C@@H]3O[C@H](CO)[C@@H](O)[C@H](O)[C@H]3O)[C@H](N)C[C@@H]2N)O1,64,125,–,–,–,–
CCCCCCNC(=O)O[C@@H]1[C@@H](O)[C@H](O[C@H]2O[C@H](CN)[C@@H](O)[C@H](O)[C@H]2N)[C@@H](N)C[C@H]1N,–,–,16,64,≥ 250,125
CCCCCCNC(=O)O[C@@H]1[C@@H](O)[C@H](O[C@H]2O[C@H](CN)CC[C@H]2N)[C@@H](N)C[C@H]1N,≥ 250,125,16,16,64,125
CCCCCCNC(=O)O[C@@H]1[C@@H](O)[C@H](O[C@@H]2CC[C@H](N)[C@@H](CN)O2)[C@@H](N)C[C@H]1N,≥ 250,32,16,16,64,≥ 250
CCCCCCNC(=O)O[C@@H]1[C@@H](OC(=O)NCCCCCC)[C@H](N)C[C@H](N)[C@H]1O[C@H]1O[C@H](CN)[C@@H](O)[C@H](O)[C@H]1N,–,–,32,125,125,125
NC[C@@H]1O[C@H](O[C@H]2[C@@H](O)[C@H](O[C@@H]3[C@@H](O)[C@H](N)C[C@H](N)[C@H]3O[C@H]3O[C@H](CN)[C@@H](O)[C@H](O)[C@H]3N)O[C@@H]2CO)[C@H](N)[C@@H](O)[C@@H]1O [FRAMYCETIN],4,1,–,–,–,–
NC[C@H]1O[C@H](O[C@H]2[C@H](O)[C@@H](O[C@H]3O[C@H](CO)[C@@H](O)[C@H](N)[C@H]3O)[C@H](N)C[C@@H]2N)[C@H](O)[C@@H](O)[C@@H]1O [KANAMYCIN],4,2,–,–,–,–
NC[C@H]1O[C@H](O[C@H]2[C@H](O)[C@@H](O)[C@H](N)C[C@@H]2N)[C@H](N)[C@@H](O)[C@@H]1O [NEAMINE],32,4,2,64,125,16

# Second part, led by results:
MIC (Escherichia coli) [µg/mL],MIC (Staphylococcus aureus [1]) [µg/mL],Structure (SMILES),MIC (Klebsiella pneumoniae [2]) [µg/mL],MIC (Pseudomonas aeruginosa) [µg/mL],MIC (Staphylococcus aureus [3]) [µg/mL],MIC (Klebsiella pneumoniae [4]) [µg/mL]
≥ 250,≥ 250,NC[C@H]1O[C@H](O[C@H]2[C@H](O)[C@@H](O[C@@H]3O[C@H](CO)[C@@H](O)[C@H](O)[C@H]3O)[C@H](N)C[C@@H]2N)CC[C@@H]1N,–,–,–,–
16,8,C[C@H]1O[C@@H](O[C@@H]2[C@@H](O)[C@H](O[C@@H]3CC[C@H](N)[C@@H](CN)O3)[C@@H](N)C[C@H]2N)[C@H](O)[C@@H](N)[C@@H]1O,–,–,–,–
16,4,C[C@H]1O[C@@H](O[C@@H]2[C@@H](O)[C@H](N)C[C@H](N)[C@H]2O[C@H]2O[C@H](CN)CC[C@H]2N)[C@@H](O)[C@@H](O)[C@@H]1N,–,–,–,–
≥ 250,64,NC[C@H]1O[C@H](O[C@H]2[C@H](O)[C@@H](O)[C@H](N)C[C@@H]2N)CC[C@@H]1N,–,–,–,–
125,125,C[C@H]1O[C@@H](O[C@@H]2[C@@H](O)[C@H](N)C[C@H](N)[C@H]2O[C@@H]2CC[C@H](N)[C@@H](CN)O2)[C@@H](O)[C@@H](O)[C@@H]1N,–,–,–,–
4,2,NC[C@@H]1CC[C@@H](N)[C@@H](O[C@H]2[C@H](O)[C@@H](O[C@@H]3OC[C@@H](O)[C@H](N)[C@H]3O)[C@H](N)C[C@@H]2N)O1,–,–,–,–
32,16,NC[C@@H]1CC[C@@H](N)[C@@H](O[C@H]2[C@H](O)[C@@H](O)[C@H](N)C[C@@H]2N)O1 [GENTAMINE C1A],–,–,–,–
